# Measurements taken from ChEMBL document CHEMBL1681759, “Synthesis and biological evaluation of benzimidazole-5-carbohydrazide derivatives as antimalarial, cytotoxic and antitubercular agents” (Bioorg Med Chem, 2011).
# Tested on: Mycobacterium tuberculosis
# Assay: Antimycobacterial activity against multidrug-resistant Mycobacterium tuberculosis clinical isolate after 5 days by tetrazolium microplate assay
# Type: functional
# Settings: 120 h
# Procedure, shortened: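 Tetrazolium microplate assay run in 7H9GC broth. DMSO stocks (4 mg/mL) were diluted to final 0.4–25 µg/mL. Isoniazid (0.125–32 µg/mL) and rifampin (0.063–16 µg/mL) were positive controls; inoculum-only and DMSO controls were included. Plates were incubated 5 days at 37 °C, then an MTT-Tween 80 mix was added and incubation continued 24 h at 37 °C. Run in triplicate. MIC = lowest concentration preventing the yellow-to-purple colour change.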
row,Structure (SMILES),MIC [µg/mL]
1,COc1cccc(C(=O)NNC(=O)c2ccc3[nH]c(-c4ccc([N+](=O)[O-])o4)nc3c2)c1,25
2,COc1ccc(C(=O)NNC(=O)c2ccc3[nH]c(-c4ccc([N+](=O)[O-])o4)nc3c2)cc1OC,25
3,COc1cccc(C(=O)NNC(=O)c2ccc3[nH]c(-c4ccc([N+](=O)[O-])s4)nc3c2)c1,25
4,NNC(=O)c1ccncc1 [ISONIAZID],4
5,O=CNNC(=O)c1ccc2[nH]c(-c3ccc([N+](=O)[O-])o3)nc2c1,> 25
6,O=C(NNC(=O)c1cc2ccccc2cc1O)c1ccc2[nH]c(-c3ccc([N+](=O)[O-])s3)nc2c1,> 25
7,O=C(O)c1ccc2[nH]c(-c3ccc([N+](=O)[O-])o3)nc2c1,> 25
8,CO[C@H]1/C=C/O[C@@]2(C)Oc3c(C)c(O)c4c(O)c(c(/C=N/N5CCN(C)CC5)c(O)c4c3C2=O)NC(=O)/C(C)=C\C=C\[C@H](C)[C@H](O)[C@@H](C)[C@@H](O)[C@@H](C)[C@H](OC(C)=O)[C@@H]1C [RIFAMPIN],2
9,O=C(NNC(=O)c1ccc2[nH]c(-c3ccc([N+](=O)[O-])o3)nc2c1)c1cccc(Oc2ccccc2)c1,25
10,COc1cc(C(=O)NNC(=O)c2ccc3[nH]c(-c4ccc([N+](=O)[O-])s4)nc3c2)cc(OC)c1OC,> 25
11,O=C(NNC(=O)c1ccc2[nH]c(-c3ccc([N+](=O)[O-])o3)nc2c1)c1ccccc1,6.25
12,COc1cc(C(=O)NNC(=O)c2ccc3[nH]c(-c4ccc([N+](=O)[O-])o4)nc3c2)cc(OC)c1OC,25
